Data as given in ChEMBL document CHEMBL1154974, “Semi-automated high-throughput fluorescent intercalator displacement-based discovery of cytotoxic DNA binding agents from a large compound library” (Bioorg Med Chem Lett, 2010).
*1 amine or outer side, *2 acyl side, *3 side chain or, on linkers, in order; H or OH if unused. Where a SMILES comes first, the peptide text is derived from it. Bridges are numbered along the chain shown (N, C = ends). Roman numbers before positions name the chains, in order. [ ]: non-standard residue; d: D form. Actinocin(1to9) = Cc1c2oc3c(C)ccc(C(=O)[*:2])c3nc-2c(C(=O)[*:1])c(N)c1=O; NMeV = CN[C@H](C(=O)O)C(C)C; Sar = CNCC(=O)O

Tests used:
Nucleic Acid [1] = assay: Binding affinity to calf thymus DNA assessed as decrease in ethidium bromide fluorescence at 10 uM by HT-FID assay; assay type: nucleic-acid assay; settings: Bos taurus
Nucleic Acid [2] = assay: Binding affinity to poly dA/dT DNA assessed as change in melting temperature by thermal denaturation assay; assay type: nucleic-acid assay
Nucleic Acid [3] = assay: Binding affinity to G/C-rich DNA oligonucleotide assessed as change in melting temperature by thermal denaturation assay; assay type: nucleic-acid assay
Nucleic Acid [4] = assay: Binding affinity to calf thymus DNA assessed as decrease in ethidium bromide fluorescence by FID assay; assay type: nucleic-acid assay, Bos taurus
How it was run: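 Concentration-response FID using plate conditions as in the screen (calf thymus DNA, ethidium bromide, Tris buffer). Compound added to final 0.1-50 μM, from gravimetrically prepared stocks. FD50 taken as concentration giving 50% fluorescence decrease within each compound's achievable range; maximum %F decrease measured experimentally.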

[5] = Cytotoxicity against human SF-767 cells assessed as viable cells after 72 hrs by MTT assay; assay type: functional; settings: SF767, 72 h, read-out: LC50 (the source's name)
How it was run: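 SF767 glioblastoma cells, 2000 per well, grown 24 h, then exposed to increasing concentrations of compound for 72 h. Viable cells read by MTT with standard protocols. Media-only blank in each treatment group as background. Run in triplicate. LC50 read graphically from plots of % surviving cells against concentration.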

Row | Structure (SMILES) | Binding Decrease (Nucleic Acid [1]) [%] | ΔTm (Nucleic Acid [2]) [°C] | ΔTm (Nucleic Acid [3]) [°C] | EC50 (Nucleic Acid [4]) [µM] | CC50 [5] [µM]
1 | Cn1cc(NC(=O)c2cc(NC(=O)CNC(=N)N)cn2C)cc1C(=O)NCCC(=N)N [NETROPSIN] | 32 | 45 | 0 | 5.1 | 
2 | CCc1ccc2c(C)nc(NC3=NC(C)(C)C=C(C)N3)nc2c1 | 40 | 10 | 0 | 7.7 | 2.6
3 | Cc1cccn2c(=O)c3cc(C(=O)NCCc4ccccc4)c(=N)n(CCc4ccccc4)c3nc12 | 22 | 0 | 10 | 7.7 | > 25
4 | Cc1c2oc3c(C)ccc(C(=O)N[C@@H]4C(=O)N[C@H](C(C)C)C(=O)N5CCC[C@H]5C(=O)N(C)CC(=O)N(C)[C@@H](C(C)C)C(=O)O[C@@H]4C)c3nc-2c(C(=O)N[C@@H]2C(=O)N[C@H](C(C)C)C(=O)N3CCC[C@H]3C(=O)N(C)CC(=O)N(C)[C@@H](C(C)C)C(=O)O[C@@H]2C)c(N)c1=O [DACTINOMYCIN] (I: T[dV]P[Sar][NMeV] / II: T[dV]P[Sar][NMeV]; ester I:1-I:C, II:1-II:C; linker I:N-II:N via Actinocin(1to9)) | 63 | > 45 | 10 | 4.3 | 
5 | CC(C)c1ccc(CNc2ccc3c(c2)ncn3C)cc1 | 32 | > 45 | 0 | 4.4 | 10
6 | CCc1ccc(C2NCc3ccccc3-n3cccc32)cc1 (stereo not drawn) | 36 | > 45 | 0 | 9.4 | 35
7 | Cc1ccc(Nc2nc(N)nc(CN3CCC(Cc4ccccc4)CC3)n2)cc1 | 32 | > 45 | 0 | 5.5 | 26
8 | CC(C)c1ccc(CNCCC(c2ccccc2)c2ccco2)cc1 (stereo not drawn) | 34 | > 45 | 0 | 13.5 | 13
9 | CCOC(=O)Cn1c(=N)n(CCOc2cccc(C)c2)c2ccccc21 | 46 | > 45 | 0 | 7.7 | > 50
